The source made the active and inactive calls. No cut-off for these calls is given here.
Tests used:
[1] = test system: RAW264.7; test: Antiinflammatory activity in LPS-stimulated mouse RAW264.7 cells assessed as reduction in IL6 production at 20 and 40 uM pre-treated for 6 hrs prior to LPS-challenge measured after 24 hrs in presence of HO-1 competitive inhibitor SnPP; format: functional, cell-based
Procedure, shortened: (§1)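 RAW264.7 cells pretreated 6 h with compound (40 μM), with or without SnPP (50 μM), then stimulated 24 h with LPS (500 ng/mL). Nitrite in conditioned medium measured. PGE2, TNF-α, IL-1β and IL-6 measured by commercial kit (R&D Systems). iNOS and COX-2 read by Western blot. Mean ± SD of three experiments; one-way ANOVA with Newman−Keuls test.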

[2] = test system: RAW264.7; test: Reduction in TNF-alpha production in LPS-stimulated mouse RAW264.7 cells at 20 and 40 uM pre-treated for 6 hrs prior to LPS-challenge measured after 24 hrs; format: functional, cell-based
Procedure, shortened: (§2)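 RAW264.7 macrophages pretreated 6 h with compound, then given LPS (500 ng/mL) for 24 h. TNF-α, IL-1β and IL-6 protein measured by commercial kit (R&D Systems). mRNA levels measured by real-time PCR. Mean ± SD of three experiments; one-way ANOVA with Newman−Keuls test.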

[3] = test system: RAW264.7; test: Antiinflammatory activity in LPS-stimulated mouse RAW264.7 cells assessed as reduction in PGE2 production at 5 to 40 uM pre-treated for 6 hrs prior to LPS-challenge measured after 24 hrs; format: functional, cell-based
Procedure, shortened: (§3)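 RAW264.7 macrophages pretreated 6 h with compound, then stimulated 24 h with LPS (500 ng/mL). Nitrite in conditioned medium measured. PGE2 measured by commercial kit. iNOS and COX-2 read by Western blot in RIPA lysates (25 mM Tris-HCl pH 7.6, 150 mM NaCl, 1% NP-40, 1% deoxycholate, 0.1% SDS). Mean ± SD of three experiments.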

[4] = test system: RAW264.7; test: Reduction in TNF-alpha mRNA expression in LPS-stimulated mouse RAW264.7 cells at 20 and 40 uM pre-treated for 6 hrs prior to LPS-challenge measured after 24 hrs by real-time PCR analysis; format: functional, cell-based; procedure, shortened: as §2
[5] = test system: RAW264.7; test: Antiinflammatory activity in LPS-stimulated mouse RAW264.7 cells assessed as reduction in IL-1beta production at 20 and 40 uM pre-treated for 6 hrs prior to LPS-challenge measured after 24 hrs in presence of competitive inhibitor of HO-1 SnPP; format: functional, cell-based; procedure, shortened: as §1
[6] = test system: RAW264.7; test: Reduction in iNOS expression in LPS-stimulated mouse RAW264.7 cells at 5 to 40 uM pre-treated for 6 hrs prior to LPS-challenge measured after 24 hrs by western blot analysis in presence of HO-1 competitive inhibitor SnPP by western blot analysis; format: functional, cell-based; procedure, shortened: as §1
[7] = molecular target: T1, Nuclear factor erythroid 2-related factor 2 (Mus musculus) (UniProt Q60795); test: Increase in nuclear Nrf2 translocation in LPS-stimulated mouse RAW264.7 cells assessed as cytosolic Nrf2 level at 20 and 40 uM measured up to 120 mins by Western blot analysis; format: cell-based
T1 sequence (whole entry): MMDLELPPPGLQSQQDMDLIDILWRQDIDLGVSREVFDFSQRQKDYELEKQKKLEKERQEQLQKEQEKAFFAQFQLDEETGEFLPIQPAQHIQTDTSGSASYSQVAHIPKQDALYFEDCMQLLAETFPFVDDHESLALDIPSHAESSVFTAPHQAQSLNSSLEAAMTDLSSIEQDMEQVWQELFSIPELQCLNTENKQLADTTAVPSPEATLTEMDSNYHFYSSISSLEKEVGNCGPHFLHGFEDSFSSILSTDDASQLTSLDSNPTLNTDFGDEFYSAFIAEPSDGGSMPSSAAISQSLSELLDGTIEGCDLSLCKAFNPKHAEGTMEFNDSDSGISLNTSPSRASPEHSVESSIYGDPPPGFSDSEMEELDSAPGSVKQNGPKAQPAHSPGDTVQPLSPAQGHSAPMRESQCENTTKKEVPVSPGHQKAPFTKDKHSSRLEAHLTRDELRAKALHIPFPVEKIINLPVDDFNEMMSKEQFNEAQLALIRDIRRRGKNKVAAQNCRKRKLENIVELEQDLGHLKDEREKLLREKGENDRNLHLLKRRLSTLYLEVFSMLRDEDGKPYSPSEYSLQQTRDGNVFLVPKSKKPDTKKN
Procedure, shortened: (§4)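 Cells exposed to compound at 40 μM for 0–120 min in 20 min steps. Nuclei separated from cytosol with PER-Mammalian Protein Extraction buffer plus protease inhibitor cocktail and 1 mM PMSF. Nuclear and cytoplasmic Nrf2 read by Western blot. Representative blots from three independent experiments.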

[8] = test system: RAW264.7; test: Antiinflammatory activity in LPS-stimulated mouse RAW264.7 cells assessed as reduction in PGE2 production at 5 to 40 uM pre-treated for 6 hrs prior to LPS-challenge measured after 24 hrs in presence of HO-1 competitive inhibitor SnPP
[9] = test system: RAW264.7; test: Antiinflammatory activity in LPS-stimulated mouse RAW264.7 cells assessed as reduction in nitrite production at 5 to 40 uM pre-treated for 6 hrs prior to LPS-challenge measured after 24 hrs in presence of HO-1 competitive inhibitor SnPP by Griess reaction
[10] = test system: RAW264.7; test: Reduction in iNOS expression in LPS-stimulated mouse RAW264.7 cells at 5 to 40 uM pre-treated for 6 hrs prior to LPS-challenge measured after 24 hrs by western blot analysis; format: functional, cell-based; procedure, shortened: as §3
[11] = test system: RAW264.7; test: Reduction in COX2 expression in LPS-stimulated mouse RAW264.7 cells at 5 to 40 uM pre-treated for 6 hrs prior to LPS-challenge measured after 24 hrs by western blot analysis; format: functional, cell-based; procedure, shortened: as §3
[12] = test system: RAW264.7; test: Inhibition of LPS-stimulated NF-kappaB p50 nuclear translocation in mouse RAW264.7 cells at 20 and 40 uM pre-treated for 6 hrs prior to LPS-challenge measured after 30 mins by western blot analysis; format: cell-based
Procedure, shortened: (§5)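 Cells pretreated 6 h with compound, then stimulated 30 min with LPS (500 ng/mL). Nuclear fractions probed by Western blot for p50 and p65. NF-κB DNA binding in nuclear extracts measured by TransAM ELISA kit. Mean ± SD of three experiments.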

[13] = molecular target: T1, Nuclear factor erythroid 2-related factor 2 (Mus musculus); test: Activation of Nrf2 in LPS-stimulated mouse RAW264.7 cells assessed as induction of HO-1 protein expression at 5 to 40 uM pre-treated for 6 hrs prior to LPS-challenge measured after 12 hrs by western blot analysis; format: cell-based
Procedure, shortened: (§6)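 RAW264.7 macrophages incubated 12 h with compound (5−40 μM). HO-1 mRNA measured, and HO-1 protein by Western blot. Mean ± SD of three experiments; representative blots from three independent experiments.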

[14] = test system: RAW264.7; test: Reduction in IL6 mRNA expression in LPS-stimulated mouse RAW264.7 cells at 20 and 40 uM pre-treated for 6 hrs prior to LPS-challenge measured after 24 hrs by real-time PCR analysis; format: functional, cell-based; procedure, shortened: as §2
[15] = molecular target: Transcription factor p65 (Mus musculus) (UniProt Q04207); test: Inhibition of LPS-stimulated NF-kappaB p65 nuclear translocation in mouse RAW264.7 cells at 20 and 40 uM pre-treated for 6 hrs prior to LPS-challenge measured after 30 mins by western blot analysis; format: cell-based; procedure, shortened: as §5
[16] = molecular target: Transcription factor p65 (Mus musculus) (UniProt Q04207); test: Inhibition of LPS-stimulated DNA binding activity of NF-kappaB p65 in mouse RAW264.7 cells assessed as at 20 and 40 uM pre-treated for 6 hrs prior to LPS-challenge measured after 30 mins by ELISA method; format: cell-based; procedure, shortened: as §5
[17] = molecular target: T1, Nuclear factor erythroid 2-related factor 2 (Mus musculus); test: Increase in nuclear Nrf2 translocation in LPS-stimulated mouse RAW264.7 cells assessed as nuclear Nrf2 level at 20 and 40 uM measured up to 120 mins by Western blot analysis; format: cell-based; procedure, shortened: as §4
[18] = test system: RAW264.7; test: Reduction in IL-1beta mRNA expression in LPS-stimulated mouse RAW264.7 cells at 20 and 40 uM pre-treated for 6 hrs prior to LPS-challenge measured after 24 hrs by real-time PCR analysis; format: functional, cell-based; procedure, shortened: as §2
[19] = test system: RAW264.7; test: Reduction in COX2 expression in LPS-stimulated mouse RAW264.7 cells at 5 to 40 uM pre-treated for 6 hrs prior to LPS-challenge measured after 24 hrs by western blot analysis in presence of HO-1 competitive inhibitor SnPP by western blot analysis; format: functional, cell-based; procedure, shortened: as §1
[20] = molecular target: T1, Nuclear factor erythroid 2-related factor 2 (Mus musculus); test: Activation of Nrf2 in LPS-stimulated mouse RAW264.7 cells assessed as induction of HO-1 mRNA expression at 5 to 40 uM pre-treated for 6 hrs prior to LPS-challenge measured after 12 hrs; format: cell-based; procedure, shortened: as §6
[21] = test system: RAW264.7; test: Reduction in IL6 production in LPS-stimulated mouse RAW264.7 cells at 20 and 40 uM pre-treated for 6 hrs prior to LPS-challenge measured after 24 hrs; format: functional, cell-based; procedure, shortened: as §2
[22] = test system: RAW264.7; test: Antiinflammatory activity in LPS-stimulated mouse RAW264.7 cells assessed as reduction in nitrite production at 5 to 40 uM pre-treated for 6 hrs prior to LPS-challenge measured after 24 hrs by Griess reaction; format: functional, cell-based; procedure, shortened: as §3
[23] = test system: RAW264.7; test: Antiinflammatory activity in LPS-stimulated mouse RAW264.7 cells assessed as reduction in TNF-alpha production at 20 and 40 uM pre-treated for 6 hrs prior to LPS-challenge measured after 24 hrs iin presence of HO-1 competitive inhibitor SnPP; format: functional, cell-based; procedure, shortened: as §1
[24] = test system: RAW264.7; test: Reduction in IL-1beta production in LPS-stimulated mouse RAW264.7 cells at 20 and 40 uM pre-treated for 6 hrs prior to LPS-challenge measured after 24 hrs; format: functional, cell-based; procedure, shortened: as §2

Sequence of Transcription factor p65 (Mus musculus) (Q04207 whole entry): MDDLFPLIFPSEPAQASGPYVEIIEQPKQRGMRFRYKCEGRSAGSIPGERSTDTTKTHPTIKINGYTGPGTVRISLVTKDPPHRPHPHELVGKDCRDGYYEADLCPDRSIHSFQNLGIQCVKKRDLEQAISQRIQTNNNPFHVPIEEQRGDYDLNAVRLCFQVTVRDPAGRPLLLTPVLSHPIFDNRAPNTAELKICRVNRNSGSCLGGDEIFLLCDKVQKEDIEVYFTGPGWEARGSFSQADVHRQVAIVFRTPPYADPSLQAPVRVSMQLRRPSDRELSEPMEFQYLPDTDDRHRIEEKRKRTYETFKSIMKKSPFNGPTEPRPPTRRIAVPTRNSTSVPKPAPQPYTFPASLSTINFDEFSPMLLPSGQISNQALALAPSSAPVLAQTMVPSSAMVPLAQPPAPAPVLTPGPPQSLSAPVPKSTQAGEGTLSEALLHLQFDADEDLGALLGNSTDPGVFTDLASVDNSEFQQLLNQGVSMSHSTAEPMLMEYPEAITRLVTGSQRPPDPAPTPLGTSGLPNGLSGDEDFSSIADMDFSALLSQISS

Activity [7]: Active | Activity [13]: Active | inhibition [15]: Active | inhibition [16]: Active | Activity [17]: Active | Activity [20]: Active
SMILES: Cc1nc(Cc2ccc(N(C)C=O)cc2)c(C)nc1Cc1ccc(N(C)C=O)cc1
Activity [1]: inactive | Activity [2]: Dose-dependent effect | Activity [3]: Dose-dependent effect | Activity [4]: Dose-dependent effect | Activity [5]: inactive | Activity [6]: inactive | Activity [8]: inactive | Activity [9]: inactive | Activity [10]: Dose-dependent effect | Activity [11]: Dose-dependent effect | inhibition [12]: Active | Activity [14]: Dose-dependent effect | Activity [18]: Dose-dependent effect | Activity [19]: inactive | Activity [21]: Dose-dependent effect | Activity [22]: Dose-dependent effect | Activity [23]: inactive | Activity [24]: Dose-dependent effect

Source: ChEMBL document CHEMBL4477190, “Marine-Derived Secondary Metabolite, Griseusrazin A, Suppresses Inflammation through Heme Oxygenase-1 Induction in Activated RAW264.7 Macrophages” (J Nat Prod, 2016)
